One experiment concerns MCF7. In words: Antiproliferative activity against human MCF7 cells incubated for 72 hrs by CCK8 assay. The class given is functional, cell-based. In a few lines: (§1)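 HCT116, MCF-7 and A549 human cancer cell lines; antiproliferative activity read out by CCK8 assay. Evodiamine derivatives and camptothecin served as positive controls.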
(Formazan colour is commonly taken as a measure of viable cells.)

Another experiment concerns A549. Description: Antiproliferative activity against human A549 cells incubated for 72 hrs by CCK8 assay. The class given is functional, cell-based. In a few lines: as §1
The next experiment concerns HCT-116. Description: Antiproliferative activity against human HCT116 cells incubated for 72 hrs by CCK8 assay. It counts as functional, cell-based. In a few lines:
as §1

Experiment [1] deals with T1, DNA topoisomerase 1 (Homo sapiens) (UniProt P11387).
T1 sequence (whole entry): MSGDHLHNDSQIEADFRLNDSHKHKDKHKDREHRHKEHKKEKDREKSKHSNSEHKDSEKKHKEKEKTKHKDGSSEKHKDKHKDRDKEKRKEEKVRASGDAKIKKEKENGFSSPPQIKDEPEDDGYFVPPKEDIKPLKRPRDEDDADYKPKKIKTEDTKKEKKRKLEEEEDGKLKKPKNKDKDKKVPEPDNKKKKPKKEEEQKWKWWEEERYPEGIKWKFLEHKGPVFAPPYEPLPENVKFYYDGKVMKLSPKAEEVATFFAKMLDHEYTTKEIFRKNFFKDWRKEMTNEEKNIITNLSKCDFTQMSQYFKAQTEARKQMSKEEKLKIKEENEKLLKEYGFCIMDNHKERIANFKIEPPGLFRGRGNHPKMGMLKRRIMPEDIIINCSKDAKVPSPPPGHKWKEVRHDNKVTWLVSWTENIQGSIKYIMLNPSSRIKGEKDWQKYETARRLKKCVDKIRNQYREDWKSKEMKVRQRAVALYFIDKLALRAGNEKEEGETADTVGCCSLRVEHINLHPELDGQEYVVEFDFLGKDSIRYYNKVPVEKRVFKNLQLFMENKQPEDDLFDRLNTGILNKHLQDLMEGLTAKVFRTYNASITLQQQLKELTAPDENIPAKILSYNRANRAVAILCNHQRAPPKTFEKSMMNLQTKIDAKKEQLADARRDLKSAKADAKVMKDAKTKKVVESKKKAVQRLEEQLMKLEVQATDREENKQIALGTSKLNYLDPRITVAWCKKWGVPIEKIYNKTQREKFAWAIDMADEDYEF
Description: Inhibition of Top1 (unknown origin) at 500 uM using supercoiled pBR322 plasmid DNA as substrate incubated for 15 mins by PI staining based agarose gel electrophoresis analysis. In a few lines: (§2)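 Top1 inhibition tested at 500, 250 and 125 μM, and over 27.9 to 250 μM for selected compounds.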

The target of experiment [2] is T2, DNA topoisomerase II (Homo sapiens) (UniProt P11388+Q02880). In words: Inhibition of Top2 (unknown origin) at 50 uM using supercoiled pBR322 plasmid DNA as substrate incubated for 30 mins by PI staining based agarose gel electrophoresis analysis. The class given is protein assay.
In experiment [3] the target is T1, DNA topoisomerase 1 (Homo sapiens). In words: Inhibition of Top1 (unknown origin) at 125 uM using supercoiled pBR322 plasmid DNA as substrate incubated for 15 mins by PI staining based agarose gel electrophoresis analysis. An outline of the steps:
as §2

The target of experiment [4] is T2, DNA topoisomerase II (Homo sapiens). In words: Inhibition of Top2 (unknown origin) using supercoiled pBR322 plasmid as substrate incubated for 30 mins by PI staining based agarose gel electrophoresis analysis. It counts as protein assay.
The mark [5] stands for this setting: Homo sapiens, MCF7, 72 h, read-out: IC50.
[6] abbreviates: Homo sapiens, A549, 72 h, read-out: IC50.
The mark [7] stands for this setting: Homo sapiens, HCT-116, 72 h, read-out: IC50.

The source made the active and inactive calls. The rule behind the calls is not given here.

As a reminder, the IC50 is the concentration at which inhibition is half-maximal. As for `CN1c2ccccc2C(=O)N2CCc3c(n(C(=O)OC(C)(C)C)c4ccc(OCc5ccc(B6OC(C)(C)C(C)(C)O6)cc5)cc34)C21` (stereo unspecified), the IC50 was 4130 nM with MCF7 (setting [5]), 3440 nM in the experiment on A549 (setting [6]) and 4180 nM in the experiment with HCT-116 (setting [7]).
On to `CN1c2ccccc2C(=O)N2CCc3c([nH]c4ccc(O)cc34)C21` (stereo unspecified), for which the inhibition entry in experiment [1] was “Active”. Also, the results for the IC50 with MCF7 (setting [5]), in the experiment on A549 (setting [6]) and with HCT-116 (setting [7]) were 270 nM, 84 nM and 55 nM, respectively.
On the same counts, the results for `CN1c2ccccc2C(=O)N2CCc3c([nH]c4ccc(B(O)O)cc34)C21` (stereo unspecified) are “Active”, 160 nM, 100 nM and 69 nM.
As for `CN1c2ccccc2C(=O)N2CCc3c([nH]c4ccc(OCc5ccc(B(O)O)cc5)cc34)C21` (stereo unspecified), the inhibition result in experiment [1], in experiment [2] and in experiment [3] was “Active” throughout. In addition, the values for the 50% inhibitory concentration (IC50) in the experiment with MCF7 (setting [5]), in the experiment with A549 (setting [6]) and in the experiment with HCT-116 (setting [7]) were 110 nM, 74 nM and 120 nM, respectively.
Consider `CC(=O)Oc1ccc(CCl)cc1`, for which the IC50 entry with MCF7 (mcf7), in the experiment with A549 (a549) and in the experiment with HCT-116 (hct-116) was “Not Active” each time.
Regarding `COc1cc([C@@H]2c3cc4c(cc3[C@@H](O[C@@H]3O[C@@H]5CO[C@@H](C)O[C@H]5[C@H](O)[C@H]3O)[C@H]3COC(=O)[C@H]23)OCO4)cc(OC)c1O`, the inhibition result in experiment [4] was “Active”.
Turning to `CN1c2ccc(F)cc2C(=O)N2CCc3c([nH]c4ccc(B(O)O)cc34)C21` (stereo unspecified), the inhibition entry in experiment [1] is “Active”. For the same molecule, the results for the IC50 in the experiment on MCF7 (setting [5]), in the experiment with A549 (setting [6]) and with HCT-116 (setting [7]) were 94 nM, 40 nM and 63 nM, respectively.
For the molecule `CN1c2ccccc2C(=O)N2CCc3c([nH]c4ccc(B5OC(C)(C)C(C)(C)O5)cc34)C21` (stereo unspecified), the half-maximal inhibitory concentration (IC50) with MCF7 (setting [5]) amounted to 390 nM; in the experiment with A549 (setting [6]), 170 nM; with HCT-116 (setting [7]), 220 nM.
The corresponding values for `CN1c2ccc(F)cc2C(=O)N2CCc3c(n(C(=O)OC(C)(C)C)c4ccc(OCc5ccc(B(O)O)cc5)cc34)C21` (stereo unspecified) are 2390 nM, 2130 nM and 4910 nM.
For the molecule `CN1c2ccc(F)cc2C(=O)N2CCc3c([nH]c4ccc(OCc5ccc(B(O)O)cc5)cc34)C21` (stereo unspecified), the inhibition result in experiment [1], in experiment [4] and in experiment [3] was “Active” throughout. The concentration for half-maximal inhibition (IC50) in the experiment with MCF7 (setting [5]) amounted to 59 nM; in the experiment on A549 (setting [6]), 73 nM; in the experiment with HCT-116 (setting [7]), 83 nM.
On to `CN1c2ccc(F)cc2C(=O)N2CCc3c(n(C(=O)OC(C)(C)C)c4ccc(OCc5ccc(B6OC(C)(C)C(C)(C)O6)cc5)cc34)C21` (stereo unspecified), for which the values for the IC50 in the experiment on MCF7 (setting [5]), in the experiment with A549 (setting [6]) and with HCT-116 (setting [7]) were 7850 nM, 2230 nM and 2170 nM, respectively.
The corresponding values for `CC[C@@]1(O)C(=O)OCc2c1cc1n(c2=O)Cc2cc3ccccc3nc2-1` [CAMPTOTHECIN] are 84 nM, 39 nM and 9 nM.
The corresponding values for `CN1c2ccc(F)cc2C(=O)N2CCc3c([nH]c4ccc(OCc5ccc(B6OC(C)(C)C(C)(C)O6)cc5)cc34)C21` (stereo unspecified) are 97 nM, 120 nM and 150 nM.
On the same counts, the results for `CN1c2ccccc2C(=O)N2CCc3c(n(C(=O)OC(C)(C)C)c4ccc(OCc5ccc(B(O)O)cc5)cc34)C21` (stereo unspecified) are 1580 nM, 7200 nM and 520 nM.
Regarding `CN1c2ccc(F)cc2C(=O)N2CCc3c([nH]c4ccc(B5OC(C)(C)C(C)(C)O5)cc34)C21` (stereo unspecified), the half-inhibitory concentration (IC50) was 960 nM in the experiment with MCF7 (setting [5]), 110 nM in the experiment on A549 (setting [6]) and 170 nM in the experiment on HCT-116 (setting [7]).
The corresponding values for `CN1c2ccccc2C(=O)N2CCc3c([nH]c4ccc(OCc5ccc(B6OC(C)(C)C(C)(C)O6)cc5)cc34)C21` (stereo unspecified) are 160 nM, 390 nM and 100 nM.
For `CN1c2ccccc2C(=O)N2CCc3c([nH]c4ccc(OC(=O)OCc5ccc(B6OC(C)(C)C(C)(C)O6)cc5)cc34)C21` (stereo unspecified), the inhibition result in experiment [1], in experiment [2] and in experiment [3] was “Active” each time. The concentration for half-maximal inhibition (IC50) with MCF7 (setting [5]) was found to be 86 nM; in the experiment on A549 (setting [6]) it was 100 nM; in the experiment with HCT-116 (setting [7]), 65 nM.

Values taken from ChEMBL document CHEMBL4602706, “Natural Product Evodiamine with Borate Trigger Unit: Discovery of Potent Antitumor Agents against Colon Cancer” (ACS Med Chem Lett, 2020).
